An excerpt weighted towards active compounds, which were near 3.5% of everything screened.
ABHD4 inh – inhibits mouse alpha/beta hydrolase domain 4 | Q8VD66 | purified mABHD4, FP-Rh probe fluorescence polarization | inhibition, % at 8.92 µM | actives 0.54% (n = 370,000);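 active = inhibition exceeding the mean over every tested compound plus 3 SD, cut at about 30% in these data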;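 also: 0% = plate median of compound wells and 100% = S159A mutant with DMSO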
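assay system = mABHD4 protein | compound dosing = single nominal dose of 8.92 µM, 0.89% DMSO final | read-out basis = percent inhibition of probe binding, normalized to plate controls | schedule = Enzyme–compound pre-incubation 45 min, then probe 60 min, both 25 °C | detection = fluorescence polarization, excitation 525 nm, emission 598 nm, BODIPY TMR filters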
PRMT1 inh – PRMT1 (human) inhibition, primary screen. recombinant PRMT1, activity-based probe fluorescence polarization. inhibition, % at 2.79 µM. actives 1.3% (n = 370,000);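 active = inhibition above about 21% made by adding two undisclosed values, limit read from the data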
Target sequence (Q99873 whole entry, looked up): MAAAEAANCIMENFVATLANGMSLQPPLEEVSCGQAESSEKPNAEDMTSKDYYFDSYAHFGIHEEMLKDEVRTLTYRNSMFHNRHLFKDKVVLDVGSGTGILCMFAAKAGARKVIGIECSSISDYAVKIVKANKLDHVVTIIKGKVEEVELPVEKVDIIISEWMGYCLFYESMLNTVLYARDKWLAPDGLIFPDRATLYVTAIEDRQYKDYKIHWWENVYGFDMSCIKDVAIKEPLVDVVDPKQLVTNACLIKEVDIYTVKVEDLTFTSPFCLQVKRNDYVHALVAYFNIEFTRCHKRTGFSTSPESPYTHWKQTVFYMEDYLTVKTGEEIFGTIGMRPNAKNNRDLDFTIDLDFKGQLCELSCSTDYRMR
TCR CD3 inh – human TCR-CD3 binding inhibition; actives 0.37% (n = 360,000); inhibition, % at 9.4 µM; TAMRA-labeled TCR probe fluorescence, biochemical; in the data active = inhibition above about 19%;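 also: recombinant mutant TCR 2C K166C tagged with TAMRA read by polarization; 0% = receptor in buffer alone and 100% = receptor with positive control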
HTRA1 inh – HTRA1 (human) protease inhibition; Q92743; AID 504803; actives 0.5% (n = 340,000); inhibition, % at 5.96 µM; recombinant HTRA1, FP-rhodamine activity-based probe, fluorescence polarization; in the data active = inhibition above about 36%;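 also: 0% = enzyme with DMSO and 100% = wells lacking enzyme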
rCAG RNA binder – binds r(CAG) RNA repeats; r(CAG) RNA repeat, TO-PRO-1 dye displacement fluorescence; inhibition, % at 3 µM; actives 1.3% (n = 370,000);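 active = inhibition above the plate cutoff, the mean of all test compounds on that plate plus 3 SD, cut at about 35% in these data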;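 also: 0% = DMSO alone and 100% = 100 µM mitoxantrone as full dye displacement; higher means more dye released from RNA so lower well fluorescence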
SIAE inh – inhibitors of human sialic acid acetylesterase SIAE. Q9HAT2. SIAE FP-Rh probe binding, fluorescence polarization. inhibition, % at 9.66 µM. actives 0.69% (n = 370,000). AID 1053197;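 active = inhibition above a cutoff: mean of compounds within the control limits plus 3 SD of those, cut at about 17% in these data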;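 also: 0% = plate median of compound wells and 100% = probe without SIAE protein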
mABHD4 conf – ABHD4 (mouse) inhibition, FP confirmation | shares compounds with ABHD4 inh | purified mABHD4, FP-Rh probe fluorescence polarization | inhibition, % at 8.92 µM | actives 55% (n = 1,800);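 active = mean inhibition across replicates above the hit cutoff set in the primary screen, cut at about 30% in these data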;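 also: 0% = wild-type ABHD4 with DMSO and 100% = catalytically dead S159A mutant with DMSO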
The depositor's hits bear a star; i = inactive; . = no result given.

SMILES	ABHD4 inh	PRMT1 inh	TCR CD3 inh	HTRA1 inh	rCAG RNA binder	SIAE inh	mABHD4 conf
COc1ccc(CNC(=O)Nc2cccc(Cl)c2)cc1	.	.	.	-17	.	.	.
CC(C)N1CCCCC(NC(=O)c2ccc(F)c(F)c2)C1=O (stereo not drawn)	-4	0	.	.	-1	7	.
COC(=O)c1ccc(C2N=C(c3cccs3)CC(c3ccccc3O)N2)cc1 (stereo not drawn)	36*	7	-2	-15	26	3	-9
O=C1C=C(Nc2ccc(O)cc2)CC(c2ccco2)C1 (stereo not drawn)	44*	8	1	26	9	-6	19
CCc1ccccc1N=Nc1c(N)[nH]n(-c2ccccc2)c1=O	34*	-2	.	.	15	12	45*
COc1cc(/C=C2/C(=O)NN(c3ccc(F)cc3)C2=O)cc(Cl)c1O	12	5	-1	7	15	6	.
Cc1cc2ccccn2c1C(=O)c1ccc(NN)c([N+](=O)[O-])c1	33*	14	-2	-1	12	8	17
CC1=CC2(C(Cc3ccccc3)N(CC3CC3)C(=NC(=O)c3ccccc3)N2C(=O)OCc2ccccc2)n2c(=O)n(-c3ccccc3)c(=O)n2C1 (stereo not drawn)	5	3	.	.	14	4	.
Oc1cc2c(cc1O)C1c3ccc(O)c(O)c3OCC1(O)C2 (stereo not drawn)	30*	55*	132*	25	1	0	23
O=C(CCNS(=O)(=O)c1ccccc1C(F)(F)F)NNC(=O)C1COc2ccccc2O1 (stereo not drawn)	42*	-2	-2	-4	5	3	-1
COc1cccc2c(NCc3ccccc3)nc(-n3c(N)nc4ccccc43)nc12	37*	-3	.	.	.	7	20
Cc1cc(C)c(NC(=S)N(CCN(C)C)Cc2cccs2)c(C)c1	-6	-6	2	1	-3	-5	.
COc1ccc(CC(N)c2csc(NC(=O)Nc3ccc(OC)cc3)n2)cc1 (stereo not drawn)	5	-4	-11	.	34	9	.
CCN(CC)c1ccc(C=NNC(=O)Cc2cc(=O)[nH][nH]2)c(O)c1	33*	1	.	.	27	12	22
O=C1C=C(Nc2ccccc2C(=O)O)c2ccccc2C1=O	44*	13	2	25	29	7	53*
CC(=O)Nc1nc2ncccn2c1-c1ccc(F)c(F)c1	2	0	.	.	3	-1	.
COC(=O)C1=C(C)N(Cc2ccc(C(F)(F)F)cc2)C(=NCc2ccccc2)NC1c1cccc(F)c1 (stereo not drawn)	34*	-4	-1	.	9	9	46*
CN(C)c1ccc(O)c2c1CC1CC3C(N(C)C)C(=O)C(C(N)=O)=C(O)[C@@]3(O)C(=O)C1=C2O (stereo partly drawn)	60*	16	1	15	8	9	26
Cc1ccc(S(=O)(=O)Nc2nc3ccc(N)cc3s2)cc1	49*	7	0	14	11	5	26
Cc1ccc(-c2nc(C(F)(F)F)cc(=O)[nH]2)cc1	-7	7	-6	4	-2	-3	.
N#CCC[C@H]1CC[C@]2(CCCN(S(=O)(=O)c3ccccc3)C2)O1	-9	1	.	.	3	4	.
CC(C)C[C@@H]1CN=C(N)N1C[C@@H]1CCCN1C[C@@H](C(C)C)N1C[C@@H](Cc2ccccc2)N(CCc2ccc(Cl)c(Cl)c2)C1=N	34*	0	4	1	7	6	22
Nc1[nH]c(C(=O)c2ccc(Br)cc2)c(-c2ccc(F)cc2)c1C(=O)NCCc1c[nH]c2ccccc12	33*	5	-1	.	6	6	26
Cc1cc(NCCCCCCCNc2cc(C)nc3cc([N+](=O)[O-])ccc23)c2ccc([N+](=O)[O-])cc2n1	32*	-3	-10	8	18	4	40*
N#Cc1c(N)nc2c3c(sc(=N)c2c1N)NC(=O)CC3c1ccccc1 (stereo not drawn)	31*	8	17	26	18	-2	-77
SMILES	ABHD4 inh	PRMT1 inh	TCR CD3 inh	HTRA1 inh	rCAG RNA binder	SIAE inh	mABHD4 conf
CC(C)(C)N(Cc1cn(Cc2ccccc2)nn1)S(=O)(=O)c1ccc(N2CCCC2)cc1Br	-4	-3	.	.	11	4	.
O=C(CCN1C(=O)/C(=C\c2ccccc2F)SC1=S)N1CCOCC1	-2	-4	2	-7	1	4	.
C=CCN=c1scc(C)n1/N=C/c1ccc(O)c(O)c1	40*	9	10	35	1	14	23
C=C(C)CN(CC)c1nc(N)c2c(N)nc3c(c2c1C#N)CC(=O)N3C12CC3CC(CC(C3)C1)C2	36*	9	5	25	24	7	25
COC(=O)[C@@H](Cc1c[nH]c2ccccc12)NCc1ccc(B(O)O)cc1	72*	-2	7	9	4	6	64*
COc1ccc2c(c1)CO[C@H]([C@H](O)COC(C)=O)[C@H]2/C=C/c1ccccc1	-1	4	.	.	3	13	.
O=C(c1ccc(F)cc1)N1CCN(S(=O)(=O)c2ccc3c(c2)OCCO3)CC1	3	2	-2	-3	0	5	.
Nc1c(O)ccc2c1C(=O)c1ccccc1C2=O	45*	16	-12	.	24	1	47*
COc1ccc(OC)c(CNC(=O)Cc2c(C(=O)O)[nH]c3ccc(Cl)cc23)c1	0	3	-1	-4	26	-6	.
Cc1cc(OC(=O)c2ccco2)c2c(C)cc(=O)oc2c1	-8	-2	1	8	3	-1	.
COC(=O)CCC(=O)Nc1ccc(S(=O)(=O)Nc2cc(OC)nc(OC)n2)cc1	4	1	0	7	0	-7	.
CCOC(=O)c1sc(NS(=O)(=O)c2ccccc2)nc1C	-4	-2	2	-10	10	-2	.
COc1ccc(/C=C/S(=O)(=O)NCCc2ccccc2)c(CNC(=O)OC(C)(C)C)c1	-17	0	.	.	2	12	.
CC1=NN(c2nc(-c3ccccc3)cs2)C(=O)C1	49*	6	-1	11	68*	11	146*
